According to ChEMBL document CHEMBL1255396, “Trailing or paradoxical growth of Candida albicans when exposed to caspofungin is not associated with microsatellite genotypes” (2010):
Converted amounts (≈) assume the structure as drawn.

Legend:
Type in all cases: functional
Candida albicans [1] = experiment: Antimicrobial activity against Candida albicans isolate 2 after 48 hrs by broth microdilution assay; conditions: isolate 2, 48 h
In short: (§1)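 Sensititre YeastOne caspofungin broth microdilution, which follows the CLSI method but uses alamarBlue readout in RPMI 1640 with 2% glucose. Done in duplicate and read after 48 h at 30°C. QC strains were C. krusei ATCC 6258 and C. parapsilosis ATCC 22019. Isolates were from different patients and wards in four Marseille hospitals.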

Candida albicans [2] = experiment: Antimicrobial activity against Candida albicans isolate 27 after 48 hrs by Etest method; conditions: isolate 27, 48 h
In short: (§2)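 Caspofungin agar-diffusion Etest strips on clinical isolates from four Marseille teaching hospitals, each from a different patient. Run in duplicate and read after 48 h at 30°C. QC strains were C. krusei ATCC 6258 and C. parapsilosis ATCC 22019. Trailing, paradoxical growth and clear endpoints were scored from growth relative to the MIC.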

Candida albicans [3] = experiment: Antimicrobial activity against Candida albicans isolate 2 after 48 hrs by Etest method; conditions: isolate 2, 48 h; in short: as §2
Candida albicans [4] = experiment: Antimicrobial activity against Candida albicans isolate 15 after 48 hrs by Etest method; conditions: isolate 15, 48 h; in short: as §2
Candida albicans [5] = experiment: Antimicrobial activity against Candida albicans isolate 7 after 48 hrs by broth microdilution assay; conditions: isolate 7, 48 h; in short: as §1
Candida albicans [6] = experiment: Antimicrobial activity against Candida albicans isolate 3 after 48 hrs by Etest method; conditions: isolate 3, 48 h; in short: as §2
Candida albicans [7] = experiment: Antimicrobial activity against Candida albicans isolate 9 after 48 hrs by Etest method; conditions: isolate 9, 48 h
In short: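 Caspofungin Etest strip (agar diffusion) applied per manufacturer to a clinical isolate. Plates read after 48 h at 30°C. Testing done in duplicate. QC strains: C. krusei ATCC 6258 and C. parapsilosis ATCC 22019. Paradoxical growth and trailing were scored as separate endpoint phenotypes.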

Candida albicans [8] = experiment: Antimicrobial activity against Candida albicans isolate 8 after 48 hrs by Etest method; conditions: isolate 8, 48 h; in short: as §2
Candida albicans [9] = experiment: Antimicrobial activity against Candida albicans isolate 15 after 48 hrs by broth microdilution assay; conditions: isolate 15, 48 h; in short: as §1
Candida albicans [10] = experiment: Antimicrobial activity against Candida albicans isolate 4 after 48 hrs by Etest method; conditions: isolate 4, 48 h; in short: as §2
Candida albicans [11] = experiment: Antimicrobial activity against Candida albicans isolate 16 after 48 hrs by broth microdilution assay; conditions: isolate 16, 48 h; in short: as §1
Candida albicans [12] = experiment: Antimicrobial activity against Candida albicans isolate 3 after 48 hrs by broth microdilution assay; conditions: isolate 3, 48 h; in short: as §1
Candida albicans [13] = experiment: Antimicrobial activity against Candida albicans isolate 6 after 48 hrs by Etest method; conditions: isolate 6, 48 h; in short: as §2
Candida albicans [14] = experiment: Antimicrobial activity against Candida albicans isolate 18 after 48 hrs by Etest method; conditions: isolate 18, 48 h; in short: as §2
Candida albicans [15] = experiment: Antimicrobial activity against Candida albicans isolate 13 after 48 hrs by broth microdilution assay; conditions: isolate 13, 48 h; in short: as §1
Candida albicans [16] = experiment: Antimicrobial activity against Candida albicans isolate 14 after 48 hrs by Etest method; conditions: isolate 14, 48 h; in short: as §2
Candida albicans [17] = experiment: Antimicrobial activity against Candida albicans isolate 23 after 48 hrs by broth microdilution assay; conditions: isolate 23, 48 h; in short: as §1
Candida albicans [18] = experiment: Antimicrobial activity against Candida albicans isolate 24 after 48 hrs by broth microdilution assay; conditions: isolate 24, 48 h; in short: as §1
Candida albicans [19] = experiment: Antimicrobial activity against Candida albicans isolate 22 after 48 hrs by broth microdilution assay; conditions: isolate 22, 48 h; in short: as §1
Candida albicans [20] = experiment: Antimicrobial activity against Candida albicans isolate 21 after 48 hrs by broth microdilution assay; conditions: isolate 21, 48 h; in short: as §1
Candida albicans [21] = experiment: Antimicrobial activity against Candida albicans isolate 25 after 48 hrs by broth microdilution assay; conditions: isolate 25, 48 h; in short: as §1
Candida albicans [22] = experiment: Antimicrobial activity against Candida albicans isolate 14 after 48 hrs by broth microdilution assay; conditions: isolate 14, 48 h; in short: as §1
Candida albicans [23] = experiment: Antimicrobial activity against Candida albicans isolate 22 after 48 hrs by Etest method; conditions: isolate 22, 48 h; in short: as §2
Candida albicans [24] = experiment: Antimicrobial activity against Candida albicans isolate 7 after 48 hrs by Etest method; conditions: isolate 7, 48 h; in short: as §2
Candida albicans [25] = experiment: Antimicrobial activity against Candida albicans isolate 25 after 48 hrs by Etest method; conditions: isolate 25, 48 h; in short: as §2
Candida albicans [26] = experiment: Antimicrobial activity against Candida albicans isolate 6 after 48 hrs by broth microdilution assay; conditions: isolate 6, 48 h; in short: as §1
Candida albicans [27] = experiment: Antimicrobial activity against Candida albicans isolate 24 after 48 hrs by Etest method; conditions: isolate 24, 48 h; in short: as §2
Candida albicans [28] = experiment: Antimicrobial activity against Candida albicans isolate 12 after 48 hrs by Etest method; conditions: isolate 12, 48 h; in short: as §2
Candida albicans [29] = experiment: Antimicrobial activity against Candida albicans isolate 1 after 48 hrs by broth microdilution assay; conditions: isolate 1, 48 h; in short: as §1
Candida albicans [30] = experiment: Antimicrobial activity against Candida albicans isolate 16 after 48 hrs by Etest method; conditions: isolate 16, 48 h; in short: as §2
Candida albicans [31] = experiment: Antimicrobial activity against Candida albicans isolate 11 after 48 hrs by broth microdilution assay; conditions: isolate 11, 48 h; in short: as §1
Candida albicans [32] = experiment: Antimicrobial activity against Candida albicans isolate 27 after 48 hrs by broth microdilution assay; conditions: isolate 27, 48 h; in short: as §1
Candida albicans [33] = experiment: Antimicrobial activity against Candida albicans isolate 26 after 48 hrs by Etest method; conditions: isolate 26, 48 h; in short: as §2
Candida albicans [34] = experiment: Antimicrobial activity against Candida albicans isolate 20 after 48 hrs by Etest method; conditions: isolate 20, 48 h; in short: as §2
Candida albicans [35] = experiment: Antimicrobial activity against Candida albicans isolate 26 after 48 hrs by broth microdilution assay; conditions: isolate 26, 48 h; in short: as §1
Candida albicans [36] = experiment: Antimicrobial activity against Candida albicans isolate 19 after 48 hrs by broth microdilution assay; conditions: isolate 19, 48 h; in short: as §1
Candida albicans [37] = experiment: Antimicrobial activity against Candida albicans isolate 23 after 48 hrs by Etest method; conditions: isolate 23, 48 h; in short: as §2
Candida albicans [38] = experiment: Antimicrobial activity against Candida albicans isolate 19 after 48 hrs by Etest method; conditions: isolate 19, 48 h; in short: as §2
Candida albicans [39] = experiment: Antimicrobial activity against Candida albicans isolate 17 after 48 hrs by Etest method; conditions: isolate 17, 48 h; in short: as §2
Candida albicans [40] = experiment: Antimicrobial activity against Candida albicans isolate 1 after 48 hrs by Etest method; conditions: isolate 1, 48 h; in short: as §2
Candida albicans [41] = experiment: Antimicrobial activity against Candida albicans isolate 21 after 48 hrs by Etest method; conditions: isolate 21, 48 h; in short: as §2
Candida albicans [42] = experiment: Antimicrobial activity against Candida albicans isolate 4 after 48 hrs by broth microdilution assay; conditions: isolate 4, 48 h; in short: as §1
Candida albicans [43] = experiment: Antimicrobial activity against Candida albicans isolate 5 after 48 hrs by Etest method; conditions: isolate 5, 48 h; in short: as §2
Candida albicans [44] = experiment: Antimicrobial activity against Candida albicans isolate 18 after 48 hrs by broth microdilution assay; conditions: isolate 18, 48 h; in short: as §1
Candida albicans [45] = experiment: Antimicrobial activity against Candida albicans isolate 8 after 48 hrs by broth microdilution assay; conditions: isolate 8, 48 h; in short: as §1
Candida albicans [46] = experiment: Antimicrobial activity against Candida albicans isolate 12 after 48 hrs by broth microdilution assay; conditions: isolate 12, 48 h; in short: as §1
Candida albicans [47] = experiment: Antimicrobial activity against Candida albicans isolate 5 after 48 hrs by broth microdilution assay; conditions: isolate 5, 48 h; in short: as §1
Candida albicans [48] = experiment: Antimicrobial activity against Candida albicans isolate 9 after 48 hrs by broth microdilution assay; conditions: isolate 9, 48 h
In short: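 Sensititre Yeast One broth microdilution used per manufacturer. It matches the CLSI method except for the alamarBlue read-out and RPMI 1640 with 2% glucose. Read after 48 h at 30°C. Testing done in duplicate. QC strains: C. krusei ATCC 6258 and C. parapsilosis ATCC 22019. Paradoxical growth and trailing were scored separately.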

Candida albicans [49] = experiment: Antimicrobial activity against Candida albicans isolate 11 after 48 hrs by Etest method; conditions: isolate 11, 48 h; in short: as §2
Candida albicans [50] = experiment: Antimicrobial activity against Candida albicans isolate 20 after 48 hrs by broth microdilution assay; conditions: isolate 20, 48 h; in short: as §1
Candida albicans [51] = experiment: Antimicrobial activity against Candida albicans isolate 17 after 48 hrs by broth microdilution assay; conditions: isolate 17, 48 h; in short: as §1
Candida albicans [52] = experiment: Antimicrobial activity against Candida albicans isolate 13 after 48 hrs by Etest method; conditions: isolate 13, 48 h; in short: as §2

CC[C@H](C)C[C@H](C)CCCCCCCCC(=O)N[C@H]1C[C@@H](O)[C@@H](NCCN)NC(=O)[C@@H]2[C@@H](O)CCN2C(=O)[C@H]([C@H](O)CCN)NC(=O)[C@H]([C@H](O)[C@@H](O)c2ccc(O)cc2)NC(=O)[C@@H]2C[C@@H](O)CN2C(=O)[C@H]([C@@H](C)O)NC1=O [CASPOFUNGIN]
MIC (Candida albicans [1]): 0.032 µg/mL (≈ 0.0293 µM)
MIC (Candida albicans [2]): 0.047 µg/mL (≈ 0.043 µM)
MIC (Candida albicans [3]): 0.032 µg/mL (≈ 0.0293 µM)
MIC (Candida albicans [4]): 0.016 µg/mL (≈ 0.0146 µM)
MIC (Candida albicans [5]): 0.064 µg/mL (≈ 0.0585 µM)
MIC (Candida albicans [6]): 0.032 µg/mL (≈ 0.0293 µM)
MIC (Candida albicans [7]): 0.047 µg/mL (≈ 0.043 µM)
MIC (Candida albicans [8]): 0.125 µg/mL (≈ 0.114 µM)
MIC (Candida albicans [9]): 0.016 µg/mL (≈ 0.0146 µM)
MIC (Candida albicans [10]): 0.032 µg/mL (≈ 0.0293 µM)
MIC (Candida albicans [11]): 0.032 µg/mL (≈ 0.0293 µM)
MIC (Candida albicans [12]): 0.032 µg/mL (≈ 0.0293 µM)
MIC (Candida albicans [13]): 0.125 µg/mL (≈ 0.114 µM)
MIC (Candida albicans [14]): 0.094 µg/mL (≈ 0.086 µM)
MIC (Candida albicans [15]): 0.023 µg/mL (≈ 0.021 µM)
MIC (Candida albicans [16]): 0.032 µg/mL (≈ 0.0293 µM)
MIC (Candida albicans [17]): 0.064 µg/mL (≈ 0.0585 µM)
MIC (Candida albicans [18]): 0.064 µg/mL (≈ 0.0585 µM)
MIC (Candida albicans [19]): 0.125 µg/mL (≈ 0.114 µM)
MIC (Candida albicans [20]): 0.064 µg/mL (≈ 0.0585 µM)
MIC (Candida albicans [21]): 0.064 µg/mL (≈ 0.0585 µM)
MIC (Candida albicans [22]): 0.032 µg/mL (≈ 0.0293 µM)
MIC (Candida albicans [23]): 0.125 µg/mL (≈ 0.114 µM)
MIC (Candida albicans [24]): 0.064 µg/mL (≈ 0.0585 µM)
MIC (Candida albicans [25]): 0.064 µg/mL (≈ 0.0585 µM)
MIC (Candida albicans [26]): 0.125 µg/mL (≈ 0.114 µM)
MIC (Candida albicans [27]): 0.064 µg/mL (≈ 0.0585 µM)
MIC (Candida albicans [28]): 0.064 µg/mL (≈ 0.0585 µM)
MIC (Candida albicans [29]): 0.008 µg/mL (≈ 0.00732 µM)
MIC (Candida albicans [30]): 0.032 µg/mL (≈ 0.0293 µM)
MIC (Candida albicans [31]): 0.094 µg/mL (≈ 0.086 µM)
MIC (Candida albicans [32]): 0.047 µg/mL (≈ 0.043 µM)
MIC (Candida albicans [33]): 0.094 µg/mL (≈ 0.086 µM)
MIC (Candida albicans [34]): 0.032 µg/mL (≈ 0.0293 µM)
MIC (Candida albicans [35]): 0.094 µg/mL (≈ 0.086 µM)
MIC (Candida albicans [36]): 0.75 µg/mL (≈ 0.686 µM)
MIC (Candida albicans [37]): 0.064 µg/mL (≈ 0.0585 µM)
MIC (Candida albicans [38]): 0.75 µg/mL (≈ 0.686 µM)
MIC (Candida albicans [39]): 0.125 µg/mL (≈ 0.114 µM)
MIC (Candida albicans [40]): 0.008 µg/mL (≈ 0.00732 µM)
MIC (Candida albicans [41]): 0.064 µg/mL (≈ 0.0585 µM)
MIC (Candida albicans [42]): 0.032 µg/mL (≈ 0.0293 µM)
MIC (Candida albicans [43]): 0.064 µg/mL (≈ 0.0585 µM)
MIC (Candida albicans [44]): 0.094 µg/mL (≈ 0.086 µM)
MIC (Candida albicans [45]): 0.125 µg/mL (≈ 0.114 µM)
MIC (Candida albicans [46]): 0.064 µg/mL (≈ 0.0585 µM)
MIC (Candida albicans [47]): 0.064 µg/mL (≈ 0.0585 µM)
MIC (Candida albicans [48]): 0.047 µg/mL (≈ 0.043 µM)
MIC (Candida albicans [49]): 0.094 µg/mL (≈ 0.086 µM)
MIC (Candida albicans [50]): 0.032 µg/mL (≈ 0.0293 µM)
MIC (Candida albicans [51]): 0.125 µg/mL (≈ 0.114 µM)
MIC (Candida albicans [52]): 0.023 µg/mL (≈ 0.021 µM)
